# Assay results collected from several papers.
# Each line is one published result; the experiments were not run side by side.
# Target: cGMP-dependent protein kinase 1 (PRKG1, Homo sapiens, UniProt Q13976)
# Residues used in one study (Q13976 1-671): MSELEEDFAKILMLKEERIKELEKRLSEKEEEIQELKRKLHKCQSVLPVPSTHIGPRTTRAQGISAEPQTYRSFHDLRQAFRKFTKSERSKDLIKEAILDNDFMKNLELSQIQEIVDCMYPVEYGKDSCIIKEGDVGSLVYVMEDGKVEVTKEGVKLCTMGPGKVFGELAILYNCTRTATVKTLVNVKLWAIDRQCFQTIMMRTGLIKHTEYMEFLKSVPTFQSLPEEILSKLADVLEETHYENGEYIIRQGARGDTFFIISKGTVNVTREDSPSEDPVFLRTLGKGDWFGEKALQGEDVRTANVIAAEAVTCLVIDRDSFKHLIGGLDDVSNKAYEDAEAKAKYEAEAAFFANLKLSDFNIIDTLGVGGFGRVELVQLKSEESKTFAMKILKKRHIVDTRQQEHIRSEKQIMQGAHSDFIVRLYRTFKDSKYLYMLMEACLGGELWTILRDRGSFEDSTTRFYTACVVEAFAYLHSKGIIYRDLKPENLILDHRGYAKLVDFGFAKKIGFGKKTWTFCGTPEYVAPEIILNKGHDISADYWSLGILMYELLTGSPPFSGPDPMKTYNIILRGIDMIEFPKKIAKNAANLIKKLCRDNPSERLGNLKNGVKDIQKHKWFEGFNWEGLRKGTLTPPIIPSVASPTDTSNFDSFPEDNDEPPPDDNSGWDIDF
SMILES,assay,conditions,remaining binding
C[C@@H]1CCN(c2nccc(-c3cnn4ncccc34)n2)C1,binding,1 µM,68%
CC1=C(C#N)[C@@H](c2ccc3[nH]nc(C)c3c2)C(C#N)=C(c2ccc(Cl)cc2)N1,"cell-free assay, competition with immobilised ligand",1 µM,86.9%
CNC(=O)[C@@H]1CC[C@@H](n2c(-c3ccc4cnccc4c3)nc3ccc(C(=O)NCc4cccc(C(N)=O)c4)cc32)C1,"binding, competition with immobilised ligand",1 µM,98%
O=C(N[C@H]1CCCCC/C=C\C2C[C@@]2(C(=O)O)NC(=O)[C@@H]2C[C@@H](Oc3ccncc3)CN2C1=O)OC1CCCC1 (stereo partly drawn),"binding, competition with immobilised ligand",1 µM,100%
CCN1CCN(Cc2ccc(C(=O)Nc3ccc(C)c(Oc4ccc5c(c4)CC(=O)N5)c3)cc2C(F)(F)F)CC1,"binding, competition with immobilised ligand",1 µM,100%
CN(CCCC(F)(F)F)c1nccc(-c2cnn3ncccc23)n1,binding,1 µM,100%
COc1cnc(Nc2cccc(S(N)(=O)=O)c2)nc1N1CCN(c2ccccc2)C(=O)C1,"binding, competition with immobilised ligand",1 µM,100%
C=CC(=O)N1CCC(C(=O)NCC(=O)N2CCN(c3nc(-c4cnc(N)nc4C(F)F)nc(N4CCOCC4)n3)CC2)CC1,"binding, competition with immobilised ligand",1 µM,87%
O=C(c1ccc(Nc2ncc(Cl)c(-c3ccc(Cl)s3)n2)cc1)N1CCC(N2CCCC2)CC1,"binding, competition with immobilised ligand",1 µM,100%
COc1ccc2c(c1)O[C@@H](c1ccc(OC)c(OC)c1)C[C@H]2NC(=O)C1(c2ccc3c(c2)OC(F)(F)O3)CC1,"cell-free assay, competition with immobilised ligand",1 µM,100%
C[C@@H](c1ccc(-n2cnc3c(N)ncnc32)cc1)N1CCc2nn(C)c(Cc3ccccc3)c2C1=O,"binding, competition with immobilised ligand",0.1 µM,82%
N[C@@H]1CCN(c2nccc(-c3cnn4ncccc34)n2)C1,binding,1 µM,100%
CCCOc1ccc([C@H]2[C@H](C(=O)O)[C@@H](c3ccc4c(c3)OCO4)CN2CC(=O)Nc2c(CC)cccc2CC)cc1,"cell-free assay, competition with immobilised ligand",1 µM,88%
CN(C)c1nccc(-c2cnc3ncccn23)n1,binding,1 µM,81%
Cc1c(C(=O)O)cc(-c2ccc(C3CCNCC3)cc2)c2ccc(-c3ccc(C(F)(F)F)cc3)cc12,"binding, competition with immobilised ligand",1 µM,97%
F[C@@H]1CCN(c2nccc(-c3cnn4ncccc34)n2)C1,binding,1 µM,90%
O=C(c1ccc(Nc2nccc(-c3cc4ccccc4s3)n2)cc1)N1CCC(N2CCCC2)CC1,"binding, competition with immobilised ligand",1 µM,100%
O=C(Nc1c[nH]nc1C(=O)NC1CCNCC1)c1cc(F)cc(F)c1,"binding, competition with immobilised ligand",1 µM,100%
c1cnn2ncc(-c3ccnc(N4CCC45COC5)n3)c2c1,binding,1 µM,89%
CS(=O)(=O)NCC[C@H](NC(=O)c1cncc2c1cnn2-c1ccc(F)cc1)c1ccnc(S(C)(=O)=O)c1,"cell-free assay, competition with immobilised ligand",1 µM,96%
O=C(NCCCN1CCOCC1)c1ccc(Nc2nccc(-c3cc4ccccc4s3)n2)cc1,"binding, competition with immobilised ligand",1 µM,99%
